Key:
Plasmodium falciparum = experiment: Antimalarial activity against mefloquine-resistant Plasmodium falciparum TM91C235 assessed as [3H]hypoxanthine incorporation after 48 hrs; assay type: functional, organism-based
Procedure, shortened: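 Tritiated hypoxanthine incorporation assay (Desjardins method, Milhous modification) with 48 h drug exposure. Uses P. falciparum clone TM91C235 (Southeast Asian, mefloquine-resistant). Compounds 2-fold diluted over 11 concentrations. IC50 derived by nonlinear logistic dose-response fitting, averaged where multiple runs were done.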

HepG2 = experiment: Cytotoxicity against human HepG2 cells after 24 hrs by MTS assay; assay type: cell-based; details: HepG2, 24 h
Procedure, shortened: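 HepG2 cells kept in RPMI 1640 with 10% FBS plus antibiotics at 37 °C, 5% CO₂. 50 000 cells per well exposed to 10 two-fold serial dilutions for 24 h. MTS reagent then added for 2 h more, absorbance read at 490 nm, IC50 derived.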

| Compound | IC50 (Plasmodium falciparum) | IC50 (HepG2) |
| --- | --- | --- |
| CC[C@H]1OC(=O)[C@H](C)[C@@H](O)[C@H](C)[C@@H](O[C@@H]2O[C@H](C)C[C@H](N(C)C)[C@H]2O)[C@](C)(O)C[C@@H](C)CN(CCCNCc2cnc3ccccc3c2)[C@H](C)[C@@H](O)[C@]1(C)O | 201 nM |  |
| CC[C@H]1OC(=O)[C@H](C)[C@@H](O)[C@H](C)[C@@H](O)[C@](C)(O)C[C@@H](C)CN(CCCNCc2ccc3ccccc3n2)[C@H](C)[C@@H](O)[C@]1(C)O | 1970 nM | > 50000 nM |
| CC[C@H]1OC(=O)[C@H](C)[C@@H](O[C@H]2C[C@@](C)(OC)[C@@H](O)[C@H](C)O2)[C@H](C)[C@@H](O[C@@H]2O[C@H](C)C[C@H](N(C)C)[C@H]2O)[C@](C)(O)C[C@@H](C)CN(CCCNCc2cnc3ccccc3c2)[C@H](C)[C@@H](O)[C@]1(C)O | 50 nM | 45000 nM |
| CC[C@H]1OC(=O)[C@H](C)[C@@H](O[C@H]2C[C@@](C)(OC)[C@@H](O)[C@H](C)O2)[C@H](C)[C@@H](O[C@@H]2O[C@H](C)C[C@H](N(C)C)[C@H]2O)[C@](C)(O)C[C@@H](C)CN(CCCNC(=O)Cc2ccc3ccccc3c2)[C@H](C)[C@@H](O)[C@]1(C)O | 79 nM | 40000 nM |
| CC[C@H]1OC(=O)[C@H](C)[C@@H](O[C@H]2C[C@@](C)(OC)[C@@H](O)[C@H](C)O2)[C@H](C)[C@@H](O[C@@H]2O[C@H](C)C[C@H](N(C)C)[C@H]2O)[C@](C)(O)C[C@@H](C)CN(CCCNC(=O)Cc2cccc3ccccc23)[C@H](C)[C@@H](O)[C@]1(C)O | 62 nM |  |
| CC[C@H]1OC(=O)[C@H](C)[C@@H](O[C@H]2C[C@@](C)(OC)[C@@H](O)[C@H](C)O2)[C@H](C)[C@@H](O[C@@H]2O[C@H](C)C[C@H](N(C)C)[C@H]2O)[C@](C)(O)C[C@@H](C)CN(CCCNc2cc(C)nc3ccc(OC)cc23)[C@H](C)[C@@H](O)[C@]1(C)O | 854 nM | > 50000 nM |
| CC[C@H]1OC(=O)[C@H](C)[C@@H](O[C@H]2C[C@@](C)(OC)[C@@H](O)[C@H](C)O2)[C@H](C)[C@@H](O[C@@H]2O[C@H](C)C[C@H](N(C)C)[C@H]2O)[C@](C)(O)C[C@@H](C)CN(CCCNCc2ccccn2)[C@H](C)[C@@H](O)[C@]1(C)O | 1480 nM |  |
| CC[C@H]1OC(=O)[C@H](C)[C@@H](O)[C@H](C)[C@@H](O[C@@H]2O[C@H](C)C[C@H](N(C)C)[C@H]2O)[C@](C)(O)C[C@@H](C)CN(CCCNc2ccnc3ccccc23)[C@H](C)[C@@H](O)[C@]1(C)O | 437 nM | > 50000 nM |
| CC[C@H]1OC(=O)[C@H](C)[C@@H](O[C@H]2C[C@@](C)(OC)[C@@H](O)[C@H](C)O2)[C@H](C)[C@@H](O[C@@H]2O[C@H](C)C[C@H](N(C)C)[C@H]2O)[C@](C)(O)C[C@@H](C)CN(CCCNCc2ccc3ccccc3n2)[C@H](C)[C@@H](O)[C@]1(C)O | 62 nM | 28000 nM |
| CC[C@H]1OC(=O)[C@H](C)[C@@H](O[C@H]2C[C@@](C)(OC)[C@@H](O)[C@H](C)O2)[C@H](C)[C@@H](O[C@@H]2O[C@H](C)C[C@H](N(C)C)[C@H]2O)[C@](C)(O)C[C@@H](C)CN(CCCNCc2cccnc2)[C@H](C)[C@@H](O)[C@]1(C)O | 391 nM | > 50000 nM |
| CC[C@H]1OC(=O)[C@H](C)[C@@H](O[C@H]2C[C@@](C)(OC)[C@@H](O)[C@H](C)O2)[C@H](C)[C@@H](O[C@@H]2O[C@H](C)C[C@H](N(C)C)[C@H]2O)[C@](C)(O)C[C@@H](C)CN(CCC(=O)NCCCCc2ccccc2)[C@H](C)[C@@H](O)[C@]1(C)O | 162 nM | 40000 nM |
| CCOc1ccc2ccccc2c1CNCCCN1C[C@H](C)C[C@@](C)(O)[C@H](O[C@@H]2O[C@H](C)C[C@H](N(C)C)[C@H]2O)[C@@H](C)[C@H](O[C@H]2C[C@@](C)(OC)[C@@H](O)[C@H](C)O2)[C@@H](C)C(=O)O[C@H](CC)[C@@](C)(O)[C@H](O)[C@H]1C | 26 nM | 7000 nM |
| CC[C@H]1OC(=O)[C@H](C)[C@@H](O[C@H]2C[C@@](C)(OC)[C@@H](O)[C@H](C)O2)[C@H](C)[C@@H](O[C@@H]2O[C@H](C)C[C@H](N(C)C)[C@H]2O)[C@](C)(O)C[C@@H](C)CN(CCCNCc2ccncc2)[C@H](C)[C@@H](O)[C@]1(C)O | 568 nM | > 50000 nM |
| CC[C@H]1OC(=O)[C@H](C)[C@@H](O[C@H]2C[C@@](C)(OC)[C@@H](O)[C@H](C)O2)[C@H](C)[C@@H](O[C@@H]2O[C@H](C)C[C@H](N(C)C)[C@H]2O)[C@](C)(O)C[C@@H](C)CN(CCC(=O)NCCc2ccccc2)[C@H](C)[C@@H](O)[C@]1(C)O | 367 nM | > 50000 nM |
| CC[C@H]1OC(=O)[C@H](C)[C@@H](O)[C@H](C)[C@@H](O[C@@H]2O[C@H](C)C[C@H](N(C)C)[C@H]2O)[C@](C)(O)C[C@@H](C)CN(CCCNC(=O)[C@H](C)c2ccc3cc(OC)ccc3c2)[C@H](C)[C@@H](O)[C@]1(C)O | 520 nM |  |
| CC[C@H]1OC(=O)[C@H](C)[C@@H](O[C@H]2C[C@@](C)(OC)[C@@H](O)[C@H](C)O2)[C@H](C)[C@@H](O[C@@H]2O[C@H](C)C[C@H](N(C)C)[C@H]2O)[C@](C)(O)C[C@@H](C)CN(CCCNC(=O)[C@H](C)c2ccc3cc(OC)ccc3c2)[C@H](C)[C@@H](O)[C@]1(C)O | 58 nM | 20000 nM |
| CC[C@H]1OC(=O)[C@H](C)[C@@H](O[C@H]2C[C@@](C)(OC)[C@@H](O)[C@H](C)O2)[C@H](C)[C@@H](O[C@@H]2O[C@H](C)C[C@H](N(C)C)[C@H]2O)[C@](C)(O)C[C@@H](C)CN(CCCNCCCc2ccccc2)[C@H](C)[C@@H](O)[C@]1(C)O | 106 nM | 40000 nM |
| CC[C@H]1OC(=O)[C@H](C)[C@@H](O)[C@H](C)[C@@H](O[C@@H]2O[C@H](C)C[C@H](N(C)C)[C@H]2O)[C@](C)(O)C[C@@H](C)CN(CCCNCc2cccc3ccccc23)[C@H](C)[C@@H](O)[C@]1(C)O | 55 nM | 38000 nM |
| CC[C@H]1OC(=O)[C@H](C)[C@@H](O[C@H]2C[C@@](C)(OC)[C@@H](O)[C@H](C)O2)[C@H](C)[C@@H](O[C@@H]2O[C@H](C)C[C@H](N(C)C)[C@H]2O)[C@](C)(O)C[C@@H](C)CN(CCCNc2ncnc3[nH]cnc23)[C@H](C)[C@@H](O)[C@]1(C)O | > 6400 nM | > 50000 nM |
| CC[C@H]1OC(=O)[C@H](C)[C@@H](O)[C@H](C)[C@@H](O[C@@H]2O[C@H](C)C[C@H](N(C)C)[C@H]2O)[C@](C)(O)C[C@@H](C)CN(CCCNCc2ccnc3ccccc23)[C@H](C)[C@@H](O)[C@]1(C)O | 264 nM | > 50000 nM |
| CC[C@H]1OC(=O)[C@H](C)[C@@H](O[C@H]2C[C@@](C)(OC)[C@@H](O)[C@H](C)O2)[C@H](C)[C@@H](O[C@@H]2O[C@H](C)C[C@H](N(C)C)[C@H]2O)[C@](C)(O)C[C@@H](C)CN(CCCNC(=O)CCCc2ccccc2)[C@H](C)[C@@H](O)[C@]1(C)O | 85 nM | > 50000 nM |
| CC[C@H]1OC(=O)[C@H](C)[C@@H](O[C@H]2C[C@@](C)(OC)[C@@H](O)[C@H](C)O2)[C@H](C)[C@@H](O[C@@H]2O[C@H](C)C[C@H](N(C)C)[C@H]2O)[C@](C)(O)C[C@@H](C)CN(CCCNCCCCc2ccccc2)[C@H](C)[C@@H](O)[C@]1(C)O | 51 nM | 16000 nM |
| CC[C@H]1OC(=O)[C@H](C)[C@@H](O)[C@H](C)[C@@H](O)[C@](C)(O)C[C@@H](C)CN(CCCNC(=O)c2ocnc2C)[C@H](C)[C@@H](O)[C@]1(C)O | > 21300 nM |  |
| CC[C@H]1OC(=O)[C@H](C)[C@@H](O)[C@H](C)[C@@H](O[C@@H]2O[C@H](C)C[C@H](N(C)C)[C@H]2O)[C@](C)(O)C[C@@H](C)CN(CCCNCc2ccc3ccccc3n2)[C@H](C)[C@@H](O)[C@]1(C)O | 164 nM |  |
| CC[C@H]1OC(=O)[C@H](C)[C@@H](O[C@H]2C[C@@](C)(OC)[C@@H](O)[C@H](C)O2)[C@H](C)[C@@H](O[C@@H]2O[C@H](C)C[C@H](N(C)C)[C@H]2O)[C@](C)(O)C[C@@H](C)CN(CCCNC(=O)Cc2ccccc2)[C@H](C)[C@@H](O)[C@]1(C)O | 233 nM | > 50000 nM |
| CC[C@H]1OC(=O)[C@H](C)[C@@H](O[C@H]2C[C@@](C)(OC)[C@@H](O)[C@H](C)O2)[C@H](C)[C@@H](O[C@@H]2O[C@H](C)C[C@H](N(C)C)[C@H]2O)[C@](C)(O)C[C@@H](C)CN(CCC(=O)NCc2cccc3ccccc23)[C@H](C)[C@@H](O)[C@]1(C)O | 79 nM | 49000 nM |
| CC[C@H]1OC(=O)[C@H](C)[C@@H](O)[C@H](C)[C@@H](O[C@@H]2O[C@H](C)C[C@H](N(C)C)[C@H]2O)[C@](C)(O)C[C@@H](C)CN(CCCNCc2cccnc2)[C@H](C)[C@@H](O)[C@]1(C)O | 2510 nM | > 50000 nM |
| CC[C@H]1OC(=O)[C@H](C)[C@@H](O[C@H]2C[C@@](C)(OC)[C@@H](O)[C@H](C)O2)[C@H](C)[C@@H](O[C@@H]2O[C@H](C)C[C@H](N(C)C)[C@H]2O)[C@](C)(O)C[C@@H](C)CN(CCCNCc2cccc3ccccc23)[C@H](C)[C@@H](O)[C@]1(C)O | 25 nM | 10000 nM |
| CC[C@H]1OC(=O)[C@H](C)[C@@H](O)[C@H](C)[C@@H](O[C@@H]2O[C@H](C)C[C@H](N(C)C)[C@H]2O)[C@](C)(O)C[C@@H](C)CN(CCCNC(=O)Cc2cccc3ccccc23)[C@H](C)[C@@H](O)[C@]1(C)O | 1370 nM |  |
| CC[C@H]1OC(=O)[C@H](C)[C@@H](O[C@H]2C[C@@](C)(OC)[C@@H](O)[C@H](C)O2)[C@H](C)[C@@H](O[C@@H]2O[C@H](C)C[C@H](N(C)C)[C@H]2O)[C@](C)(O)C[C@@H](C)CN(CCCNC(=O)c2ocnc2C)[C@H](C)[C@@H](O)[C@]1(C)O | 878 nM |  |

Source: ChEMBL document CHEMBL2029228, “Antimalarial activity of 9a-N substituted 15-membered azalides with improved in vitro and in vivo activity over azithromycin” (J Med Chem, 2012)
